Assay outcomes deposited in PubChem by several laboratories.
NR2E3 ag-1: human photoreceptor-specific nuclear receptor agonism; Q9Y5X4; CHO-S Gal4-NCOR/VP16-NR2E3 two-hybrid, luciferase; inhibition of corepressor binding, % at 3.98 µM; hit rate 0.35% among 360,000;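 active = inhibition above the mean of all tested compounds plus 3 SD, cut at about 70% in these data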;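 also: higher means lower luciferase signal from less NR2E3 corepressor binding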
Target sequence (Q9Y5X4 whole entry, looked up, the tested form may be a part): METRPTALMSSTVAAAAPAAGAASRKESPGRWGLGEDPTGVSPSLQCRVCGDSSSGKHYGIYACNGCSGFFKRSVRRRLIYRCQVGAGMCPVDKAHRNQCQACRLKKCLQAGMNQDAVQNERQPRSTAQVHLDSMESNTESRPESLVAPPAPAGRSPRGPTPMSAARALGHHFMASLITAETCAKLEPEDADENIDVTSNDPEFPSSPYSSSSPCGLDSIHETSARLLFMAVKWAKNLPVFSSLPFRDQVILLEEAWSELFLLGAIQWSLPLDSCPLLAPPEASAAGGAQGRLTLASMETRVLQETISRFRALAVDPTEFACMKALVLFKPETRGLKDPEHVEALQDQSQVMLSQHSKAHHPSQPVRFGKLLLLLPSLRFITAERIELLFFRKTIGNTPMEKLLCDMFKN
NR2E3 ag-2: agonists of human nuclear receptor NR2E3; inhibition of corepressor binding, % at 4.78 µM; AID 2300; Q9Y5X4; hit rate 0.12% among 320,000; GST-NR2E3/biotin-RetCOR TR-FRET, 1536-well;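 active = percent inhibition above the cutoff of mean plus 3 SD of all tested compounds, set per screening campaign, cut at about 20% in these data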
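Test system – NR2E3–RetCOR corepressor complex · Quantity – NR2E3 fusion 1.35 nM · Buffer or medium – Tris pH 7.5 · Incubation – Compound–protein incubation for 5 h at 4 °C · Technique – TR-FRET, Eu(K)-anti-GST donor, streptavidin-D2 acceptor, ex 340, em 617/671 nm · Evaluation – percent inhibition of 671/617 nm emission ratio versus biotin and DMSO controls · Plate – 1536-well format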
GalR3 antag: human GalR3 antagonism; HEK293 GalR3-CNG cAMP membrane potential fluorescence; galR3 body fused to GalR1 C-terminus; inhibition, % at 3 µM; hit rate 0.44% among 360,000;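 active = inhibition above the screen-wide average plus 3 SD, cut at about 13% in these data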;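 also: forskolin and galanin both at EC90 stimulate the cells; cAMP rise reported by CNG channel membrane potential dye signal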
Target sequence (O60755 1-299 limits assumed): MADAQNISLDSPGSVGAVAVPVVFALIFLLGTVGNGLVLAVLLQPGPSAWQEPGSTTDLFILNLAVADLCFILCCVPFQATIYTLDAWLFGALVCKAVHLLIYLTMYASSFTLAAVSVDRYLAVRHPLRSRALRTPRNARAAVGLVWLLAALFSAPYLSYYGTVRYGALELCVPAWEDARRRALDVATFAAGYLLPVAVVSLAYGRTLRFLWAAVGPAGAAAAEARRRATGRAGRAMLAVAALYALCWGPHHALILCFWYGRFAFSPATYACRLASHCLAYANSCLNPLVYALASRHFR
FXN GAA850 act: frataxin GAA850 promoter activation; activation, % at 6 µM; HEK293 lucGAA850 FXN promoter luciferase reporter, 24 h; percent of 10 µM SAHA response; hit rate 0.56% among 360,000; AID 540364;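 active = activation above the average of all compounds screened plus 3 SD, cutoff fixed separately per campaign, cut at about 7.5% in these data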
HIV Env fusion: inhibitors of HIV Env-mediated cell fusion | HeLa-JRFL Env/CEM21 cell fusion, luciferase | inhibition, % at 12.3 µM | hit rate 1.1% among 360,000;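 active = mean replicate inhibition score of at least 50 and every replicate individually at or above 50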
V-ATPase pHluor: regulators of yeast V-ATPase proton transport. S. cerevisiae, pHLuorin cytosolic pH fluorescence. response, % at 10 µM. hit rate 0.37% among 350,000. AID 504577; in the data active = response mostly above about 7.3%, no sharp cut-off; inactive = mostly below about 5.4%; also: actives read high
GAA30 counter: activates GAA30 frataxin promoter, counter-screen for GAA850 activators. shares compounds with FXN GAA850 act. HEK293 lucGAA30 FXN promoter luciferase, 24 h; DMSO = 0%, 5 µM ipriflavone = 100%. activation, % at 6 µM. hit rate 66% among 1,900. AID 588350;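 active = mean activation above the mean of solvent-only control wells plus 3 SD, cut at about 22% in these data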;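 also: counterscreen of GAA850 promoter hits where activity marks nonselective or luminescence artifacts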
GAA850 confirm: GAA850 FXN promoter activation confirmation; hit rate 86% among 1,900; activation, % at 6 µM; shares compounds with FXN GAA850 act; AID 588351; HEK293 lucGAA850 FXN promoter luciferase reporter, 24 h; 100% = activation by SAHA;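 active = mean activation above a set limit taken from the primary screen, cut at about 8% in these data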
Each line names hits and unclear results; the compound was inactive in the other large screens (follow-up assays come after a bar, where shown). Hits are enriched below; roughly 2.2% of the tested compounds scored in any of these assays.

O=C(Nc1ncccc1O)c1ccc(S(=O)(=O)Nc2ccccc2)cc1	FXN GAA850 act 20 (no result: HIV Env fusion) | GAA30 counter 52 | GAA850 confirm 47
O=C(CCN1CCCCC1)NCC[C@H]1CC[C@@H](NC(=O)Cc2cccnc2)[C@H](CO)O1	none (no result: NR2E3 ag-1, NR2E3 ag-2, GalR3 antag, FXN GAA850 act, V-ATPase pHluor)
Clc1ccc(OCc2nc(-c3ccccn3)no2)c(Br)c1	none
CNc1nc(N)c([N+](=O)[O-])c(NCc2ccccc2)n1	FXN GAA850 act 17 | GAA30 counter 87 | GAA850 confirm 32
COc1cccc(S(=O)(=O)Nc2ccc3c(c2)[C@H]2C[C@@H](CC(=O)NCc4cccc(F)c4)O[C@H](CO)[C@H]2O3)c1	none (no result: NR2E3 ag-1, NR2E3 ag-2, GalR3 antag, FXN GAA850 act, V-ATPase pHluor)
CC(NC(=O)COC(=O)[C@@H]1CCCN1S(=O)(=O)c1ccccc1F)C12CC3CC(CC(C3)C1)C2 (stereo not given in full)	FXN GAA850 act 8.8 | GAA30 counter 28 | GAA850 confirm 15
CCN1C(=O)C(CC(=O)Nc2ccc(OC)cc2)N(CCc2ccc(F)cc2)C1=S (stereo not given)	none
Cc1ccc(NC(=O)CSc2nn(-c3ccc(Cl)cc3)c(=S)s2)cc1S(=O)(=O)N(C)C	FXN GAA850 act 10, HIV Env fusion 83 | GAA30 counter inactive | GAA850 confirm inactive
Cc1ccc2nc(-c3ccc4c(c3)NC(=O)CO4)cn2c1	FXN GAA850 act 8.5 | GAA30 counter 98 | GAA850 confirm 30
Cc1c(NC(=O)c2ccc(S(=O)(=O)N(C)c3ccccc3)cc2)c(=O)n(-c2ccccc2)n1C	none
CCCCOc1ccc(NS(=O)(=O)c2ccc(-n3cnnn3)cc2)cc1	none
Cc1cc(Cl)c2oc(C(=O)N(CCO)Cc3ccccc3)c(C)c2c1	none
COC(=O)[C@@]1(C)[C@H]2C(=O)N(Cc3ccccc3)C(=O)[C@H]2[C@H]2CN=C(SCc3ccc(C#N)cc3)N21	FXN GAA850 act 13, HIV Env fusion 75 (no result: NR2E3 ag-2) | GAA30 counter 22 | GAA850 confirm 12
CN(C)C(=O)C[C@H]1CC[C@@H](NC(=O)C2CC2)[C@H](CO)O1	none (no result: NR2E3 ag-1, NR2E3 ag-2, GalR3 antag, FXN GAA850 act, V-ATPase pHluor)
Cc1noc(C)c1NC(=O)N(C)C[C@@H]1Oc2ccc(NC(=O)NC(C)C)cc2C(=O)N([C@H](C)CO)C[C@@H]1C	none (no result: NR2E3 ag-1, NR2E3 ag-2, GalR3 antag, FXN GAA850 act, V-ATPase pHluor)
C[C@H](CO)N1C[C@H](C)[C@H](CN(C)CC2CC2)OCCCC[C@H](C)Oc2ccc(NS(=O)(=O)c3ccc(Cl)cc3)cc2C1=O	none (no result: NR2E3 ag-1, NR2E3 ag-2, GalR3 antag, FXN GAA850 act, V-ATPase pHluor)
Cc1cc(Cl)c2oc(C(=O)N(C)C3CCOC3)c(C)c2c1 (stereo not given)	FXN GAA850 act 9.8 | GAA30 counter 98.0 | GAA850 confirm 37.5
CCOC(=O)c1c2c(n(C)c1C)C(=O)C(=O)c1ccc(Br)cc1-2	none
Cc1ccc2nc(-c3ccc4c(c3)OCCO4)cn2c1	none
FC(F)Oc1ccc(C2N=C(c3ccccc3)NO2)cc1 (stereo not given)	FXN GAA850 act 7.9 | GAA30 counter 118 | GAA850 confirm 41
CN=c1scc(-c2ccc(F)cc2)n1/N=C/c1ccc(O)c(O)c1	FXN GAA850 act 9.3 (no result: NR2E3 ag-2) | GAA30 counter 34.1 | GAA850 confirm 14.0
CS(=O)(=O)Nc1ccc2c(c1)[C@H]1C[C@H](CC(=O)NCC(F)(F)F)O[C@@H](CO)[C@H]1O2	none (no result: NR2E3 ag-1, NR2E3 ag-2, GalR3 antag, FXN GAA850 act, V-ATPase pHluor)
CCOC(=O)C1CCN(S(=O)(=O)c2cccc(-c3csc(C)n3)c2)CC1	FXN GAA850 act 8.4 (no result: HIV Env fusion) | GAA30 counter inactive | GAA850 confirm inactive
Cc1ccc(-n2c(C)c(C)c3c(NCCO)ncnc32)cc1	FXN GAA850 act 7.9 | GAA30 counter 89.2 | GAA850 confirm 30.9
CCC(CC)c1nnc(NC(=O)CN2C(=O)C3C4C=CC(C4)C3C2=O)s1 (stereo not given)	FXN GAA850 act 9.9 (no result: HIV Env fusion) | GAA30 counter inactive | GAA850 confirm inactive
COc1ccc(NC(=O)N(C)C[C@H]2OCCCC[C@H](C)Oc3ccc(NS(=O)(=O)c4ccc(C)cc4)cc3C(=O)N([C@@H](C)CO)C[C@H]2C)cc1	none (no result: NR2E3 ag-1, NR2E3 ag-2, GalR3 antag, FXN GAA850 act, V-ATPase pHluor)
COc1ccc(Nc2cc(Nc3cccc(OC)c3)ncn2)cc1	FXN GAA850 act 7.8 | GAA30 counter 85 | GAA850 confirm 26
Cc1ccc(C(=O)c2sc3nc4c(cc3c2N)CCC4)cc1	FXN GAA850 act 8.4 | GAA30 counter 100.0 | GAA850 confirm 40.8
C[C@@H]1CN([C@@H](C)CO)C(=O)CCCn2cc(nn2)CO[C@@H]1CN(C)S(=O)(=O)c1ccc(F)cc1	none (no result: NR2E3 ag-1, NR2E3 ag-2, GalR3 antag, FXN GAA850 act, V-ATPase pHluor)
Cc1ccc(/C=C/C(=O)N2CCN(S(=O)(=O)c3c(C)c(C)cc(C)c3C)CC2)o1	none
Nc1nn2cc(-c3ccc(Br)cc3)nc2c2ccccc12	FXN GAA850 act 12 | GAA30 counter 120 | GAA850 confirm 50
Cc1ccc(C)c(NC(=S)c2ccc3ccccc3n2)c1	none
NC1(C(=O)O)CSSC1	FXN GAA850 act 9.8 (no result: NR2E3 ag-2) | GAA30 counter inactive | GAA850 confirm 25
COc1cc2c(cc1N)-c1ccc(N)cc1C2=O	FXN GAA850 act 9.4 (no result: NR2E3 ag-2) | GAA30 counter 118 | GAA850 confirm 38
CCOC(=O)N1CCN(C(=O)c2ccc(NS(C)(=O)=O)cc2)CC1	FXN GAA850 act 9.4 (no result: HIV Env fusion) | GAA30 counter 27 | GAA850 confirm 17
CC(=O)N/N=c1\sc2ccccc2n1C	none
Cc1ccccc1CSc1nnc2ccc(-c3ccncc3)nn12	FXN GAA850 act 7.7 | GAA30 counter 30 | GAA850 confirm 13
CN(C)c1nc(N)c([N+](=O)[O-])c(NCc2ccccc2)n1	FXN GAA850 act 7.6 (no result: HIV Env fusion) | GAA30 counter 69 | GAA850 confirm 25
CCCN1C(=O)/C(=C/c2cc(C)n(C)c2C)SC1=Nc1ccc(OC)cc1	FXN GAA850 act 15 (no result: HIV Env fusion) | GAA30 counter inactive | GAA850 confirm 12
COc1ccc(S(=O)(=O)Nc2ccc3c(c2)C(=O)N([C@@H](C)CO)C[C@H](C)[C@@H](CN(C)C(=O)Nc2ccc4c(c2)OCO4)O3)cc1	none (no result: NR2E3 ag-1, NR2E3 ag-2, GalR3 antag, FXN GAA850 act, V-ATPase pHluor)
N/C(=N\N=C\c1cccc(O)c1)c1nonc1N	FXN GAA850 act 7.9 | GAA30 counter 128 | GAA850 confirm 21
